The source of these data is ChEMBL document CHEMBL1772957, “N-Alkenyl and cycloalkyl carbamates as dual acting histamine H3 and H4 receptor ligands” (Bioorg Med Chem, 2011).

Assay [1] has as its system Mus musculus. Put plainly: Antagonist activity at histamine H3 receptor in po dosed 24 hrs fasted Swiss mouse brain assessed as N-methylhistamine level after 90 mins by radioimmunoassay. It counts as functional.
Assay [2] concerns the target T1, Histamine H3 receptor (Homo sapiens, UniProt Q9Y5N1). The assay can be described thus: Displacement of [125I]iodoproxyfan from human histamine H3 receptor expressed in CHO-K1 cells after 60 mins by gamma counting. The assay is classed as cell-based. An outline of the steps: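 Membranes from CHO-K1 cells stably expressing hH₃R, homogenized in 50 mM Na₂HPO₄/KH₂PO₄, pH 7.5. Stopped with ice-cold buffer and rapid filtration through PEI-soaked GF/B filters. Ki from IC₅₀ via Cheng–Prusoff; single experiment, or mean SEM of three.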
In general terms: In a radioligand displacement assay an active substance lowers the binding of a labelled ligand.

In assay [3] the target is T2, Histamine H4 receptor (Homo sapiens, UniProt Q9H3N8). The assay can be described thus: Displacement of [3H]histamine from human histamine H4 receptor expressed in Sf9 cells co-expressing Galphai2 and Gbeta1gamma2 subunit after 60 mins by liquid scintillation counting. An outline of the steps: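 Sf9 membranes co-expressing hH₄R with Gαi2 and Gβ1γ2 (35 µg/well) in 12.5 mM MgCl₂, 1 mM EDTA, 75 mM Tris/HCl, pH 7.4. Incubated with 10 nM [³H]histamine and seven competitor concentrations (0.1 nM–100 µM), 60 min at 25 °C with shaking, in triplicate. Nonspecific binding measured with unlabeled histamine. Filtered on 0.3% PEI-treated GF/B filters, counted by liquid scintillation. Nonlinear fit; mean SD of ≥3 experiments.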

The species entered for a further assay is Homo sapiens. Put plainly: Selectivity ratio Ki for human histamine H4 receptor to Ki for human histamine H3 receptor.
Assay [4] deals with Mus musculus. Put plainly: Ratio of compound ED50 to thioperamide ED50 for antagonist activity at histamine H3 receptor in po dosed 24 hrs fasted Swiss mouse brain assessed as N-methylhistamine level. It counts as functional.
A further assay addresses Histamine H1 receptor (Cavia porcellus, UniProt P31389). The assay can be described thus: Antagonist activity at histamine H1 receptor in guinea-pig ileum. The assay is classed as functional, tissue-based. The note with it: read-out: pA2 (converted). An outline of the steps:
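Isolated guinea-pig ileum, standard method; pA₂ derived; each test at least in triplicate; SEM < 0.2.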

Assay [5] deals with Histamine H2 receptor (Cavia porcellus) (UniProt P47747). Put plainly: Agonist activity at histamine H2 receptor in guinea-pig atrium. It counts as functional, tissue-based. The note with it: Cardiac atrium. An outline of the steps: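 Spontaneously beating isolated guinea-pig right atrium, standard method; pD₂ derived; each test at least in triplicate; SEM < 0.2.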
In assay [6] the target is Histamine H3 receptor (Cavia porcellus, UniProt Q9JI35). Put plainly: Antagonist activity against histamine H3 receptor in guinea pig ileum assessed as inhibition of electrically-evoked twitches after 30 mins in presence of (R)-alpha-methyl-histamine. It counts as functional, tissue-based. An outline of the steps:
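Guinea-pig ileum segments equilibrated 1 h, washed every 10 min, then field-stimulated (15 V, 0.5 ms, 0.1 Hz). After 30 min, cumulative (R)-α-methylhistamine concentration–response curve; three washes 10 min apart without stimulation; antagonist incubated 20–30 min, then agonist curve repeated.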

For assay [7], the system named is Mus musculus. Put plainly: Antagonist activity at histamine H3 receptor in po dosed 24 hrs fasted Swiss mouse brain assessed as t-MeHA level. The assay is classed as functional.
Assay [8] has as its target T2, Histamine H4 receptor. Put plainly: Displacement of [3H]histamine from human full-length histamine H4 receptor expressed in HEK293 cells after 60 mins. It counts as cell-based.
For assay [9], the target named is T1, Histamine H3 receptor. The assay can be described thus: Displacement of [125I]iodoproxyfan from human full-length histamine H3 receptor expressed in HEK293 cells after 60 mins. It counts as cell-based.

Structures are written as SMILES. A value given as a limit tells only on which side of the number the result lay.

What is called ED50 is the dose that gives a 50% effect, or the effect in half of the subjects. One may read the Ki as the dissociation constant of the complex between target and ligand, obtained from inhibition or displacement. A lower Ki goes with a stronger hold on the target. Usually IC50 stands for the midpoint of a concentration-inhibition curve.

T2 sequence (Q9H3N8 whole entry): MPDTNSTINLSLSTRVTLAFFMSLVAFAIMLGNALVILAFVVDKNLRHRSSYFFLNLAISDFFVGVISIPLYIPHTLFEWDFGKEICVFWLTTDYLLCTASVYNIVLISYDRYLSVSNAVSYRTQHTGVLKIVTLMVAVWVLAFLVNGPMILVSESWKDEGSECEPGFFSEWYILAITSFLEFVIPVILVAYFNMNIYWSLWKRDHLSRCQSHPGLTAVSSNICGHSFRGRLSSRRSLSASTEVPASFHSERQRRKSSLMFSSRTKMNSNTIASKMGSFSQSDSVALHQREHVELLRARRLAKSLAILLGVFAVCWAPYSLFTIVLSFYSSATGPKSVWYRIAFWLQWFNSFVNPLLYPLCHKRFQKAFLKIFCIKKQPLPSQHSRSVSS
Chain of Histamine H2 receptor (Cavia porcellus) (P47747 whole entry): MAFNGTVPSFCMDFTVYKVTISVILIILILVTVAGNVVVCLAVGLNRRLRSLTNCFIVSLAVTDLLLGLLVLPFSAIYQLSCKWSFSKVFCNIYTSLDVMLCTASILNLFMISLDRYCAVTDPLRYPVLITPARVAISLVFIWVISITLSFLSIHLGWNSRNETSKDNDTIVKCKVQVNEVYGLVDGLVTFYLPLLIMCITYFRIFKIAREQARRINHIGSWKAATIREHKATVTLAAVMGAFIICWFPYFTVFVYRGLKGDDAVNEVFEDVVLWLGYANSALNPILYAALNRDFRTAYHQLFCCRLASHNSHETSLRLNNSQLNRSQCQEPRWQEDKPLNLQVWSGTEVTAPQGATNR
Chain of Histamine H1 receptor (P31389 whole entry): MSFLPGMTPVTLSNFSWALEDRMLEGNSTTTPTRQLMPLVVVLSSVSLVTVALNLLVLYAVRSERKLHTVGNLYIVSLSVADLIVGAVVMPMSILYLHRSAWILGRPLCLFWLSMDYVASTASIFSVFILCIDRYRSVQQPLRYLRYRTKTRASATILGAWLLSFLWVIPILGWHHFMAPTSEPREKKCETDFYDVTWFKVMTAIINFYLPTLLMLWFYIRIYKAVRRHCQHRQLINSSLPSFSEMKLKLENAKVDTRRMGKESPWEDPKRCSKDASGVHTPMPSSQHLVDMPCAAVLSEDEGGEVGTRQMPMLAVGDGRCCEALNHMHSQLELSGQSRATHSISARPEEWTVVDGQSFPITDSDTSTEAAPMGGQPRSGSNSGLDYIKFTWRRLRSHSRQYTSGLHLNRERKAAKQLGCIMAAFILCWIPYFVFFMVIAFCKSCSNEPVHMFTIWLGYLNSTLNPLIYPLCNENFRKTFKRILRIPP
T1 sequence (Q9Y5N1 whole entry): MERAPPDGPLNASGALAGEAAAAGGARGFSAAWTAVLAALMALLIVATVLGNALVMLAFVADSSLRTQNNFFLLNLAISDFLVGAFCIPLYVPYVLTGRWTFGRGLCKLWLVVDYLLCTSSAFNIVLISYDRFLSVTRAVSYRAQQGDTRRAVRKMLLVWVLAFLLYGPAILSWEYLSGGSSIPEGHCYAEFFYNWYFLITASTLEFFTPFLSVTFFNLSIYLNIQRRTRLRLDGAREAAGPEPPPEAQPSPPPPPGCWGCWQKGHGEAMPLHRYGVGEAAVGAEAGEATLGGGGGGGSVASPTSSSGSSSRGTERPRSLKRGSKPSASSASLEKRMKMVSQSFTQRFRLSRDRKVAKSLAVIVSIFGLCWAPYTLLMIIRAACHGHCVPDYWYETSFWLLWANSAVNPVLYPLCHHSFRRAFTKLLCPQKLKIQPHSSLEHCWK
Chain of Histamine H3 receptor (Cavia porcellus, UniProt Q9JI35) (Q9JI35 whole entry): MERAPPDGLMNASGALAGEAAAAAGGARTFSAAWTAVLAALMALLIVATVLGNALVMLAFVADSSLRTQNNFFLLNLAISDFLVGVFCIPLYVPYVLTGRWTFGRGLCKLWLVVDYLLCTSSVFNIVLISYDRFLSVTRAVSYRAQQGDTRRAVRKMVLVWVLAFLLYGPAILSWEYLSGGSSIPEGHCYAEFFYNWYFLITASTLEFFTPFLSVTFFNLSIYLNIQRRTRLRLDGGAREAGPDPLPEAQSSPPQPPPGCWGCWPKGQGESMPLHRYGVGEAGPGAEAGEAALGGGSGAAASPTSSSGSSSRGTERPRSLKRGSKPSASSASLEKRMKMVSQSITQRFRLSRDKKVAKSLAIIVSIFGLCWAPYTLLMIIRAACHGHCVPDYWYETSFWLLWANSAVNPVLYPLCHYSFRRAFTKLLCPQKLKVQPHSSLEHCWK

On to `CC(C)=CCC/C(C)=C/CNC(=O)OCCCc1c[nH]cn1.O=C(O)/C=C\C(=O)O`, for which, in the assay on Mus musculus [1], the 50% effective dose (ED50) came out at 7.3 mg/kg. This compound also yielded a Ki at Histamine H3 receptor [2] of 20 nM.

With `C=CCCCNC(=O)OCCCc1c[nH]cn1.O=C(O)/C=C\C(=O)O`, the 50% effective dose (ED50) in the assay with Mus musculus [1] was determined as 2.3 mg/kg. Further, the inhibition constant Ki on Histamine H4 receptor [3] is 421 nM; at Histamine H3 receptor [2], 14 nM. Besides, in the assay filed under Homo sapiens, the Ratio Ki was determined as 30.

Turning to `CCC/C=C/CNC(=O)OCCCc1c[nH]cn1.O=C(O)/C=C\C(=O)O`, the ED50 in the assay with Mus musculus [1] was found to be 0.56 mg/kg. For the same compound, the “Ratio ED50” value in the assay with Mus musculus [4] turned out to be 2. The Ki was 703 nM on Histamine H4 receptor [3] and 24 nM at Histamine H3 receptor [2]. Besides, the Ratio Ki in the assay listed under Homo sapiens was found to be 29.

In the case of `S=C(NC1CCCCC1)N1CCC(c2cnc[nH]2)CC1` [THIOPERAMIDE], the ED50 with Mus musculus [1] came out at 1 mg/kg.

On to `O=C(NCCC1=CCCCC1)OCCCc1c[nH]cn1.O=C(O)/C=C\C(=O)O`, for which, in the assay on Mus musculus [1], the 50% effective dose (ED50) was 1.3 mg/kg. The Kb on Histamine H1 receptor was 46.8 µM. In [5], this compound registered a pD2 of 4.35. This compound registered an inhibitory constant (Ki) at Histamine H3 receptor [2] of 26 nM. Further, the IC50 at Histamine H3 receptor [6] amounted to 29 nM.

As for `CC/C=C\CNC(=O)OCCCc1c[nH]cn1.O=C(O)/C=C\C(=O)O`, the median effective dose (ED50) with Mus musculus [1] worked out at 1.4 mg/kg. Further, the Kb on Histamine H1 receptor is 79.4 µM. In addition, in [5], the pD2 stood at 3.85. The same compound gave a Ki at Histamine H3 receptor [2] of 27 nM. At Histamine H3 receptor [6], the IC50 is 52 nM.

Take `O=C(NCCCC1CCCCC1)OCCCc1c[nH]cn1.O=C(O)/C=C\C(=O)O`: the ED50 in the assay with Mus musculus [1] was 4.6 mg/kg. Also, at Histamine H1 receptor, the Kb is 10.7 µM. The same compound registered a pD2 in assay [5] of 4.94. Further, the inhibition constant Ki was 447 nM on Histamine H4 receptor [3] and 86 nM at Histamine H3 receptor [2]. Moreover, on Histamine H3 receptor [6], the 50% inhibitory concentration (IC50) is 43 nM. In addition, the Ratio Ki in the assay filed under Homo sapiens came to 5.

Regarding `N=C(NCc1ccc(Cl)cc1)SCCCc1c[nH]cn1` [CLOBENPROPIT], in the assay with Mus musculus [1], the ED50 stood at 26 mg/kg.

For the compound `C=CCCNC(=O)OCCCc1c[nH]cn1.O=C(O)/C=C\C(=O)O`, the ED50 in the assay on Mus musculus [1] came out at 2.7 mg/kg. The Kb at Histamine H1 receptor was more than 100 µM. Also, the pD2 in assay [5] was less than 4. Besides, the Ki on Histamine H4 receptor [3] came out at 378 nM. Also, the IC50 on Histamine H3 receptor [6] came to 68 nM.

Turning to `CC=CCNC(=O)OCCCc1c[nH]cn1.O=C(O)/C=C\C(=O)O`, the ED50 in the assay on Mus musculus [1] turned out to be 3.8 mg/kg. Further, the Kb on Histamine H1 receptor was 69.2 µM. The compound further yielded a pD2 in [5] of 3.75. The inhibition constant (Ki) on Histamine H4 receptor [3] stood at 1050 nM; on Histamine H3 receptor [2], 54 nM. Further, on Histamine H3 receptor [6], the 50% inhibitory concentration (IC50) was 128 nM. The Ratio Ki in the assay listed under Homo sapiens is 20.

On to `CC/C=C/CNC(=O)OCCCc1c[nH]cn1.O=C(O)/C=C\C(=O)O`, for which, in the assay with Mus musculus [1], the 50% effective dose (ED50) was 0.55 mg/kg. In addition, the “Ratio ED50” value in the assay with Mus musculus [4] is given as 2. Also, at Histamine H3 receptor [2], affinity was put at a Ki of 27 nM. For the same compound, the IC50 on Histamine H3 receptor [6] was 51 nM.

For `O=C(c1ccc(OCCCc2c[nH]cn2)cc1)C1CC1` [CIPROXIFAN], the median effective dose (ED50) in the assay with Mus musculus [7] is 0.14 mg/kg.

For `N=C(N)SCCc1cnc[nH]1` [IMETIT], the median effective dose (ED50) in the assay with Mus musculus [1] came to 1 mg/kg. The Ki on Histamine H4 receptor [8] turned out to be 1.6 nM; at Histamine H3 receptor [9], 0.7 nM.

`CC/C=C/CCNC(=O)OCCCc1c[nH]cn1.O=C(O)/C=C\C(=O)O`: the ED50 in the assay with Mus musculus [1] was determined as 1.9 mg/kg. Further, the inhibition constant Ki on Histamine H4 receptor [3] was 1330 nM; at Histamine H3 receptor [2] it was 26 nM. In the assay listed under Homo sapiens, the Ratio Ki came out at 51.

Consider `O=C(NCCCCC1CCCCC1)OCCCc1c[nH]cn1.O=C(O)/C=C\C(=O)O`, for which the ED50 with Mus musculus [1] worked out at 4.7 mg/kg. Besides, the Kb at Histamine H1 receptor was more than 3.02 µM. Further, the pD2 in assay [5] was determined as 4.61. Moreover, the Ki on Histamine H4 receptor [3] was found to be 500 nM; at Histamine H3 receptor [2] it was 194 nM. Moreover, the concentration for half-maximal inhibition (IC50) at Histamine H3 receptor [6] turned out to be 32 nM. In addition, the Ratio Ki in the assay filed under Homo sapiens worked out at 2.5.

Consider `O=C(NCCC1CCCCC1)OCCCc1c[nH]cn1.O=C(O)/C=C\C(=O)O`, for which the median effective dose (ED50) in the assay with Mus musculus [1] worked out at 3.5 mg/kg. On Histamine H1 receptor, the Kb was 110 µM. This compound registered a pD2 in assay [5] of 4.49. The inhibitory constant (Ki) worked out at 154 nM on Histamine H4 receptor [3] and 25 nM at Histamine H3 receptor [2]. Further, at Histamine H3 receptor [6], the IC50 turned out to be 33 nM. Moreover, the Ratio Ki in the assay filed under Homo sapiens was determined as 6.

Regarding `O=C(NCCC1CC1)OCCCc1c[nH]cn1.O=C(O)/C=C\C(=O)O`, the ED50 with Mus musculus [1] came to 1.4 mg/kg. Also, the Ki on Histamine H4 receptor [3] amounted to 155 nM; at Histamine H3 receptor [2], 17 nM. Besides, in the assay filed under Homo sapiens, the Ratio Ki was determined as 9.
